Laboratory results reported in ChEMBL document CHEMBL4229376, “Optimization of the pharmacokinetic properties of potent anti-trypanosomal triazine derivatives” (Eur J Med Chem, 2018).
Activity calls are given as the source filed them. No cut-off for these calls is given here.

Columns and labels:
[1] = test system: Trypanosoma cruzi; experiment: Antitrypanosomal activity against nifurtimox-sensitive Trypanosoma cruzi Tulahuen CL2 infected in human MRC5 SV2 cells assessed as reduction in parasite burden after 168 hrs by CPRG and Nonidet based spectrophotometric analysis; format: functional, organism-based; conditions: Tulahuen CL2, MRC-5 SV2, 168 h
[2] = Cytotoxicity against human MRC5 SV2 cells after 72 hrs by resazurin dye-based fluorimetric analysis; format: cell-based; conditions: MRC-5 SV2, 72 h
[3] = test system: Peritoneal macrophage; experiment: Cytotoxicity against mouse primary peritoneal macrophages after 72 hrs by resazurin dye-based fluorimetric analysis; format: cell-based
[4] = Drug metabolism in mouse liver microsomes assessed as CYP450 mediated compound […] by measuring parent compound remaining at 5 uM after 30 mins in presence of NADPH by UPLC/MS/ESI analysis; format: ADME; conditions: read-out: Stability
[5] = Drug metabolism in mouse liver microsomes assessed as UGT mediated compound […] by measuring parent compound remaining at 5 uM after 30 mins in presence of UDPGA by UPLC/MS/ESI analysis; format: ADME; conditions: 0.5 h
In short: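 Metabolic stability was run with mouse liver microsomal fraction (S9) and read as percent parent compound remaining over incubation time. Diclofenac served as the reference compound.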

[6] = Drug metabolism in human liver microsomes assessed as CYP450 mediated compound […] by measuring parent compound remaining at 5 uM after 30 mins in presence of NADPH by UPLC/MS/ESI analysis; format: ADME; conditions: read-out: Stability
[7] = Drug metabolism in human liver microsomes assessed as CYP450 mediated compound […] by measuring parent compound remaining at 5 uM after 60 mins in presence of NADPH by UPLC/MS/ESI analysis; format: ADME; conditions: read-out: Stability
[8] = Drug metabolism in human liver microsomes assessed as UGT mediated compound […] by measuring parent compound remaining at 5 uM after 15 mins in presence of UDPGA by UPLC/MS/ESI analysis; format: ADME; conditions: read-out: Stability
[9] = Drug metabolism in human liver microsomes assessed as UGT mediated compound […] by measuring parent compound remaining at 5 uM after 30 mins in presence of UDPGA by UPLC/MS/ESI analysis; format: ADME; conditions: read-out: Stability
[10] = test system: Trypanosoma brucei brucei; experiment: Antitrypanosomal activity against Trypanosoma brucei brucei Squib 427 infected in Swiss mouse assessed as mouse survival at 25 mg/kg, po bid for 5 days and measured on day 14 post infection; format: functional, organism-based
In short: (§1)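 Acute T. b. brucei mouse infection model. Dosing was PO or IP at 10–50 mg/kg, once (SID) or twice (BID) daily for 5 days after infection, with 3 mice per group. […] Read-outs were mean survival time and survivors on day 14 post infection.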

[11] = test system: Trypanosoma brucei brucei; experiment: Antitrypanosomal activity against Trypanosoma brucei brucei Squib 427 infected in Swiss mouse assessed as mouse survival at 10 mg/kg, ip administered as single dose for 5 days and measured on day 14 post infection; format: functional, organism-based; in short: as §1
[12] = test system: Trypanosoma brucei brucei; experiment: Antitrypanosomal activity against Trypanosoma brucei brucei Squib 427 infected in Swiss mouse assessed as mean survival days at 25 mg/kg, po bid for 5 days; format: functional
In short: (§2)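 Acute mouse infection model with T. b. brucei. Dosing ran for 5 days after infection, orally or intraperitoneally, once or twice daily. Groups were 3 mice each, with vehicle-treated infected controls. The read-out was mean survival time in days, plus the number of survivors on day 14 post-infection.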

[13] = test system: Trypanosoma brucei brucei; experiment: Antitrypanosomal activity against Trypanosoma brucei brucei Squib 427 infected in Swiss mouse assessed as mean survival days at 50 mg/kg, po bid for 5 days; format: functional; in short: as §2
[14] = Drug metabolism in human plasma assessed as parent compound remaining after 30 mins by UPLC/MS/ESI analysis; format: ADME, cell-free; conditions: read-out: Stability
[15] = Drug level in Swiss mouse blood infected with Trypanosoma brucei brucei Squib 427 at 50 mg/kg, po bid for 5 days measured after 2 hrs after last dose by UPLC/MS/ESI analysis; format: ADME, organism-based; conditions: whole blood, read-out: Drug uptake
[16] = Drug level in Swiss mouse blood infected with Trypanosoma brucei brucei Squib 427 at 25 mg/kg, po bid for 5 days measured after 0.5 hrs after last dose by UPLC/MS/ESI analysis; format: ADME, organism-based; conditions: whole blood, read-out: Drug uptake
[17] = Drug level in Swiss mouse blood infected with Trypanosoma brucei brucei Squib 427 at 25 mg/kg, po bid for 5 days measured after 1 hr after last dose by UPLC/MS/ESI analysis; format: ADME, organism-based; conditions: whole blood, read-out: Drug uptake
[18] = Drug uptake in Swiss mouse blood at 50 mg/kg, po administered as single dose after 2 hrs by UPLC/MS/ESI analysis; format: ADME, organism-based; conditions: whole blood, read-out: Drug uptake
In short: (§3)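 Mice were given the compound orally as a single dose of either 25 or 50 mg/kg, one group per dose. Plasma concentrations were followed over time up to 24 h, and the pharmacokinetic parameters were derived from the concentration-time profile.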

[19] = Drug uptake in Swiss mouse blood at 50 mg/kg, po administered as single dose after 24 hrs by UPLC/MS/ESI analysis; format: ADME, organism-based; conditions: whole blood, read-out: Drug uptake; in short: as §3
[20] = Drug uptake in Swiss mouse blood at 25 mg/kg, po administered as single dose after 0.5 hrs by UPLC/MS/ESI analysis; format: ADME, organism-based; conditions: whole blood, read-out: Drug uptake; in short: as §3
[21] = Drug uptake in Swiss mouse blood at 25 mg/kg, po administered as single dose after 24 hrs by UPLC/MS/ESI analysis; format: ADME, organism-based; conditions: whole blood, read-out: Drug uptake; in short: as §3
[22] = test system: Mus musculus; experiment: Apparent volume of distribution in Swiss mouse infected with Trypanosoma brucei brucei Squib 427 at 50 mg/kg, po bid for 5 days after 24 hrs by UPLC/MS/ESI analysis; format: ADME, organism-based; conditions: in vivo
[23] = Clearance in Swiss mouse infected with Trypanosoma brucei brucei Squib 427 at 50 mg/kg, po bid for 5 days after 24 hrs by UPLC/MS/ESI analysis; format: ADME, organism-based; conditions: in vivo
[24] = Half life in Swiss mouse infected with Trypanosoma brucei brucei Squib 427 at 25 mg/kg, po administered as single dose after 24 hrs by UPLC/MS/ESI analysis; format: ADME, organism-based; conditions: in vivo
[25] = AUC (0 to >4 hrs) in Swiss mouse infected with Trypanosoma brucei brucei Squib 427 at 25 mg/kg, po administered as single dose by UPLC/MS/ESI analysis; format: ADME, organism-based; conditions: in vivo
[26] = Clearance in Swiss mouse infected with Trypanosoma brucei brucei Squib 427 at 25 mg/kg, po administered as single dose after 24 hrs by UPLC/MS/ESI analysis; format: ADME, organism-based; conditions: in vivo
[27] = AUC (0 to >4 hrs) in Swiss mouse at 25 mg/kg, po administered as single dose by UPLC/MS/ESI analysis; format: ADME, organism-based; conditions: in vivo
In short: (§4)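 Mice in groups received one oral dose of 25 or 50 mg/kg. Plasma concentrations were followed over time up to 24 h, and PK parameters including T1/2 were derived from the concentration–time profile.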

[28] = test system: Mus musculus; experiment: Apparent volume of distribution in Swiss mouse at 25 mg/kg, po administered as single dose after 24 hrs by UPLC/MS/ESI analysis; format: ADME, organism-based; conditions: in vivo; in short: as §4
[29] = Ratio of Cmax in Swiss mouse at 50 mg/kg, po administered as single dose after 24 hrs by LC-MS analysis to IC50 for antitrypanosomal activity against suramin-sensitive Trypanosoma brucei brucei Squib 427 after 72 hrs by resazurin dye-based fluorimetric analysis; format: ADME, organism-based; conditions: in vivo
[30] = Protein binding in mouse plasma at 10 uM after 6 hrs by equilibrium dialysis and LC-MS analysis; format: ADME, cell-free; conditions: read-out: PPB (converted)
[31] = Protein binding in mouse plasma assessed as drug recovery at 10 uM after 6 hrs by equilibrium dialysis and LC-MS analysis; format: ADME, cell-free; conditions: read-out: Drug recovery
[32] = Protein binding in 10% FBS in Trypanosoma brucei culture medium assessed as drug recovery at 10 uM after 6 hrs by equilibrium dialysis and LC-MS analysis; format: ADME, cell-free, Bos taurus, Serum; conditions: cattle, read-out: Drug recovery

Nc1nc(Nc2ccc(F)cc2)nc(Oc2ccc(F)cc2)n1
IC50 [1]: > 64 µM | IC50 [2]: > 64 µM | IC50 [3]: > 64 µM | remaining at 0.5 h, 5 µM [4]: 80% | Stability [5]: 103% | remaining at 0.5 h, 5 µM [6]: 85% | remaining at 1 h, 5 µM [7]: 65% | remaining at 0.25 h, 5 µM [8]: 107% | remaining at 0.5 h, 5 µM [9]: 97% | Activity [10]: inactive | Activity [11]: inactive | MST [12]: 6 days | MST [13]: 5.7 days | remaining at 0.5 h [14]: 91% | concentration at 2 h [15]: 2840 ng/mL | concentration at 0.5 h [16]: 2090 ng/mL | concentration at 1 h [17]: 2410 ng/mL | concentration at 2 h [18]: 1630 ng/mL | concentration at 24 h [19]: 150 ng/mL | concentration at 0.5 h [20]: 842 ng/mL | concentration at 24 h [21]: 50 ng/mL | Vz [22]: 10.9 L | CL/F [23]: 89.9 mL/min | half-life [24]: 51 min | AUC at 4 h [25]: 4710 ng·h/mL | CL/F [26]: 176 mL/min | AUC at 4 h [27]: 13800 ng·h/mL | Vz [28]: 26.7 L | Ratio [29]: 10 | fraction unbound at 6 h, 10 µM [30]: 0.023 | recovery at 6 h, 10 µM [31]: 75.4% | recovery at 6 h, 10 µM [32]: 71.1%
